IDE inh = inhibits human insulin-degrading enzyme in HEK cells. P14735. FAbetaB cleavage, fluorescence polarization. inhibition, % at 5.59 µM. 320,000 tested, 0.41% active;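 active = percent inhibition above the average of all tested compounds plus 3 SD, set per screening campaign, cut at about 16% in these data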;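 also: IDE supplied by intact live HEK cells; FP after avidin binding of uncleaved biotin substrate so inhibition keeps polarization high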
IDE cell activ = IDE (human) activation, cell-based. HEK cells, FAbeta-B cleavage, fluorescence polarization; 0% vehicle, 100% cell-free pure enzyme wells. 340,000 tested, 0.073% active. activation, % at 5.96 µM. AID 493087;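 active = activation above the mean of all tested compounds plus 3 SD, set per screening campaign, cut at about 17% in these data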
PREPL inhibitor = human PREPL enzyme inhibition | 320,000 tested, 0.68% active | Q4J6C6 | inhibition, % at 5.96 µM | recombinant PREPL, fluorescence polarization activity-based probe; in the data active = inhibition above about 43%
Target sequence (Q4J6C6 whole entry, looked up): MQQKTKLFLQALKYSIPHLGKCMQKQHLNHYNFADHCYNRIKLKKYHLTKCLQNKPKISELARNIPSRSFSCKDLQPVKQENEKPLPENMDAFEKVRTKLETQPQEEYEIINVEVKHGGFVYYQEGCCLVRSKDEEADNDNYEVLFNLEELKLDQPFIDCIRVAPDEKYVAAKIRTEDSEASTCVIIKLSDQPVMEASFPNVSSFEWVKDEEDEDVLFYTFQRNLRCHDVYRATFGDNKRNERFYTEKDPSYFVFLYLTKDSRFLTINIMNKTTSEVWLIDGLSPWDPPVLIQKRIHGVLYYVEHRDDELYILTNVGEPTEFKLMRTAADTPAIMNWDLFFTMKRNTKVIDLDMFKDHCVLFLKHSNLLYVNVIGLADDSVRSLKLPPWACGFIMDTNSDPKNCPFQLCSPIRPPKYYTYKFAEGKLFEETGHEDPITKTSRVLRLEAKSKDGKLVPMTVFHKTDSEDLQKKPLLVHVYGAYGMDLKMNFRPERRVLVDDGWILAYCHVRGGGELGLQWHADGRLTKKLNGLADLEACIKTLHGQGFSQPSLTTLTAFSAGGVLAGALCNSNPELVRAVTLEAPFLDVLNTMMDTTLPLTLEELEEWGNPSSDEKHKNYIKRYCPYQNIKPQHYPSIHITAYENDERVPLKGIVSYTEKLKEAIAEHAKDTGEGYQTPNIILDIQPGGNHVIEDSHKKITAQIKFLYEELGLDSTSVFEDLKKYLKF
ASAP1 GAP inh = ASAP1 ArfGAP inhibition; Q9ULH1; ASAP1-stimulated ARF1 GTP hydrolysis, GDP FP detection; inhibition, % at 16.5 µM; 360,000 tested, 0.19% active; AID 624377; in the data active = inhibition above about 25%
ARFGAP1 inh = inhibits rat ARF GTPase activating protein 1 | Arfgap1-stimulated ARF1 GTP hydrolysis, GDP FP detection | Q62848 | AID 651572 | inhibition, % at 16.5 µM | 360,000 tested, 0.26% active;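 active = inhibition above a per-plate limit, mean inhibition of low control wells plus 3 SD, cut at about 25% in these data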
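Material – truncated rat Arfgap1 GAP domain · Buffer or medium – HEPES-based buffer, pH 7.5 · Reagent – human ARF1(Δ1-17)-GTP substrate · Dosing – 16.5 µM single point, 1.26% DMSO · Schedule – GTP hydrolysis reaction 2 h at 25 °C · Technique – GDP detection by fluorescence polarization · Benchmarks – No-Arfgap1 wells (100%) versus DMSO full-reaction wells (0%) · Repeats – single replicate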
ARFGAP1 confirm = confirmation of rat ARFGAP1 inhibitors | shares compounds with ARFGAP1 inh | ARFGAP1-stimulated ARF1 GTP hydrolysis, GDP tracer FP | inhibition, % at 16.5 µM | 890 tested, 30% active | AID 651608;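 active = average inhibition over triplicates above the hit cutoff set in the earlier primary screen, cut at about 25% in these data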
Numbers stand for hits; i = inactive; nt = no result given. Shown are actives, neighbours in structure and some others; about 1.2% of the full set was active somewhere.

SMILES | IDE inh | IDE cell activ | PREPL inhibitor | ASAP1 GAP inh | ARFGAP1 inh | ARFGAP1 confirm
Oc1cc(O)cc(C=Cc2ccc(O)c(O)c2)c1 | nt | nt | nt | i | i | nt
Cc1cc2cc(CNC(=O)CCC(=O)O)ccc2n1C | i | i | i | i | i | nt
Cc1cc(/C=N/NC(N)=S)c(C)n1-c1ccc(Cl)cc1 | i | i | i | i | i | nt
Cc1[nH]c2ccccc2c1CC(=O)Nc1ccc(Nc2cccnc2)c(-c2cc(F)cc(F)c2)c1 | nt | nt | nt | i | 26 | i
C[C@@H]1CN([C@H](C)CO)C(=O)CCCn2cc(nn2)CO[C@H]1CN(C)S(=O)(=O)c1ccc(C#N)cc1 | nt | nt | nt | i | i | nt
Nc1cccc2nc3ccccc3cc12 | i | i | i | nt | nt | nt
CCCc1nc(NCCCOCC)c2nnn(Cc3ccccc3)c2n1 | i | i | i | i | i | nt
COc1ccccc1-c1oc2ccccc2c1-c1ccc2cc[nH]c2c1 | i | i | i | i | 26 | i
COc1cc(Cl)cc(/C=N\NC(=O)c2ccc3c(c2)OCO3)c1O | nt | nt | nt | i | 34 | 43
CN(C)CCN(Cc1cc2cc3c(cc2nc1Cl)OCO3)C(=O)c1ccco1 | i | i | i | i | i | nt
COc1ccc(OCC2CN(C3CCCC3)S(=O)(=O)CCO2)cc1 (configuration not stated) | nt | nt | nt | i | i | nt
CC(C)N(C(=O)NC(=O)Nc1ccc(S(=O)(=O)N2CCCC2)cc1)S(C)(=O)=O | i | i | i | i | 36 | i
Cc1nc2ccccc2cc1C(=O)N/N=C/c1cccc([N+](=O)[O-])c1 | i | i | i | i | 25 | i
COc1ccc(CNC(=O)CSc2nnc(C(F)(F)F)n2C)cc1 | i | i | i | i | 29 | i
COc1cc(/C=C2\C(=N)N3N=C(N4CCOCC4)SC3=NC2=O)ccc1OC(=O)c1ccccc1 | i | i | i | i | i | nt
Cc1cc(C)c2nc(N3CCN(C(=O)c4ccco4)CC3)sc2c1 | i | i | i | i | i | nt
COC(=O)C1=C(C)N(Cc2cccc(C(F)(F)F)c2)C(=NCc2ccc(C(F)(F)F)cc2)NC1c1ccc(C(F)(F)F)cc1 (configuration not stated) | nt | nt | nt | i | 32 | i
CCCCc1c(-c2ccccc2OC)ncn1Cc1cc(F)cc(F)c1 | nt | nt | nt | i | i | nt
Nc1[nH]c(C(=O)c2ccccc2)c(-c2ccccc2Br)c1C(=O)NCCc1c[nH]c2ccccc12 | nt | nt | nt | i | i | nt
O=C(Nc1cccc(Cl)c1Cl)c1csc([C@H]2C[C@H](O)[C@@H](CO)O2)n1 | nt | nt | nt | i | i | nt
Cc1ccccc1NC(=O)Cn1cnc2c(oc3ccccc32)c1=O | i | i | i | i | i | nt
C[C@H](CO)N1C[C@H](C)[C@@H](CN(C)C(=O)Nc2ccc(C(F)(F)F)cc2)Oc2c(NS(=O)(=O)c3cn(C)cn3)cccc2C1=O | i | i | i | i | i | nt
N#Cc1ccsc1NC(=O)COC(=O)c1ccc2ccccc2c1 | i | i | i | i | 27 | i
O=C(Nc1cccc(Cl)c1)Nc1sccc1-c1nc2ccccc2s1 | i | nt | i | i | 27 | i
COc1ccccc1OCC(=O)NCC1CCCN(C(=O)c2ccccc2C(C)=O)C1 (configuration not stated) | i | i | i | i | 28 | i
SMILES | IDE inh | IDE cell activ | PREPL inhibitor | ASAP1 GAP inh | ARFGAP1 inh | ARFGAP1 confirm
C[n+]1cn(/N=C/c2ccccc2)c2ccccc21 | i | i | i | i | i | nt
Cc1[nH]c2ccccc2c1CC(=O)Nc1ccc(Nc2ccncc2)cc1 | nt | nt | nt | i | i | nt
CCOc1ccc(NC(=S)N=Nc2c(O)[nH]c3ccccc23)cc1 | i | i | i | i | 27 | i
CCCN(N=Nc1cccc([N+](=O)[O-])c1)c1cccc([N+](=O)[O-])c1 | i | i | i | i | i | nt
Cc1oc2cc3oc(=O)c(CCC(=O)NCCCn4ccnc4)c(C)c3cc2c1C | i | i | i | i | i | nt
Cc1ccc(C(=O)CCC(=O)N2CCN(C(=O)c3ccco3)CC2)cc1 | i | i | i | i | i | nt
CC(C)NC(=O)N(C)C[C@@H]1OCc2cn(nn2)CCCC(=O)N([C@@H](C)CO)C[C@H]1C | nt | nt | nt | i | i | nt
Cc1cc(C)cc(OCCCN2CCC(C(O)(c3ccccc3)c3ccccc3)CC2)c1 | nt | nt | nt | i | i | nt
Cc1onc(-c2ccccc2Cl)c1C(=O)N1CCC(C(N)=O)CC1 | nt | i | nt | i | 32 | i
CCOC(=O)CN1Cc2cccc(C(=O)O)c2C1=O | i | i | i | i | 25 | i
COc1ccc(C(=O)N2CCC(C)(C(=O)O)C2)c(OC)c1 (configuration not stated) | nt | nt | nt | i | 26 | i
Cc1ccc(S(=O)(=O)Nc2cc(Cl)ccc2-n2cncn2)cc1 | i | i | i | i | i | nt
Cc1ccc(C(=O)Nc2ccc(S(=O)(=O)N3CCCC3)cc2)o1 | i | i | i | i | 26 | i
COc1ccc(S(=O)(=O)NCC2CCC(C(=O)N3CCC4(CC3)OCCO4)CC2)cc1 (configuration not stated) | nt | i | nt | i | 35 | i
N#Cc1c(N)nc2c3c(sc(=N)c2c1N)NC(=O)CC3c1c(F)cccc1Cl (configuration not stated) | i | i | i | i | i | nt
O=C1N=C(N2CCN(c3ccccc3)CC2)S/C1=C\c1cn[nH]c1-c1ccccc1 | i | i | i | i | i | nt
O=c1c(C(c2ccc(Cl)cc2)c2c(O)nc3n(c2=O)CCS3)c(O)nc2n1CCS2 | i | i | i | i | i | nt
CCCN(Cc1ccc(C)cc1)C(=O)c1ccc(CNS(=O)(=O)c2ccc(C(C)=O)cc2)cc1 | i | i | i | i | i | nt
CC(C)CN(C(=O)CSc1nnc(-c2cccs2)n1C1CC1)C1CCS(=O)(=O)C1 (configuration not stated) | nt | nt | nt | i | 27 | i
CC(C)=CCC1=C(OCC(=O)O)C(=O)c2ccccc2C1=O | i | i | i | i | 25 | i
ON=C(c1ccccc1)c1ccc2c3c(cccc13)CC2 | nt | nt | nt | i | i | nt
Cc1ccc2nc(SCC(=O)N3CCCC3)nc(=O)n2c1 | i | i | i | i | 61 | 44
COc1cc(OC)cc(-c2sc3ccc(OC)cc3c2-c2ccc(O)cc2)c1 | i | i | i | i | 26 | i
C[C@H]1COC(=O)[C@H](Cc2ccc(F)cc2)C/C=C\C[C@H](CC(=O)N(CCO)Cc2ccccc2)C(=O)N1 | i | i | i | i | i | nt
Cc1ccc2nc(SCC(=O)c3ccccc3)nc(=O)n2c1 | i | i | i | i | 37 | 47
Cc1[nH]c2ccccc2c1C(c1ccncc1)N1CCN(c2ccccc2F)CC1 (configuration not stated) | i | i | i | i | i | nt

Screening results (PubChem)
